Source: PubChem (several laboratories)
In the library only some 1.8% were active in any assay of this set; here they are far more common.
L929 necroptosis: blocks zVAD induced death of L929 cells. L929 zVAD necroptosis rescue, ATP luminescence, 24 h; with zVAD 60 µM. viability rescue, % at 10 µM. 220,000 tested, 0.38% active. AID 1377;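 active = activation, scaled between plate controls, above about 75%, limit read from the data; inactive = activation under that limit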
Autophagy mod: autophagy modulation, high-content screen. MEF GFP-LC3 puncta imaging; test concentration mostly 10 µM. calls only at 10 µM (by protocol). 190,000 tested, 0.98% active. AID 463193;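 active = percentage of spot-positive cells more than 3 SD above its plate mean, without a fluorescence outlier flag or 80% toxicity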
TNF necrop inh: inhibitors of TNF-alpha induced necroptosis in Jurkat FADD-/- cells; Jurkat FADD-/- TNF necroptosis rescue, ATP luminescence, 24 h; 0 = TNF only, 100 = no-TNF cells; activation (protection from cell death), % at 10 µM; 220,000 tested, 0.068% active; AID 463075;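 active = activation, meaning protection from cell death, of at least 50% relative to plate controls; inactive = activation below 50%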;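 also: necroptosis triggered by 40 ng/mL TNF-alpha added together with compound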
Mdm2 ligase inh: blocks human Mdm2 ubiquitin ligase activity; Q00987; cell-based MDM2 ubiquitination luciferase reporter, 2 h; 0 = plate control, 100 = twice control, blank-subtracted; signal enhancement, % at 5 µM; 210,000 tested, 0.11% active; AID 1230;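 active = signal enhancement of 30% or more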;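 also: luminescence tracks abundance of the self-degrading MDM2-luciferase fusion protein; higher signal means inhibition of MDM2 E3 ligase activity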
Target sequence (Q00987 whole entry, looked up, the tested form may be a part): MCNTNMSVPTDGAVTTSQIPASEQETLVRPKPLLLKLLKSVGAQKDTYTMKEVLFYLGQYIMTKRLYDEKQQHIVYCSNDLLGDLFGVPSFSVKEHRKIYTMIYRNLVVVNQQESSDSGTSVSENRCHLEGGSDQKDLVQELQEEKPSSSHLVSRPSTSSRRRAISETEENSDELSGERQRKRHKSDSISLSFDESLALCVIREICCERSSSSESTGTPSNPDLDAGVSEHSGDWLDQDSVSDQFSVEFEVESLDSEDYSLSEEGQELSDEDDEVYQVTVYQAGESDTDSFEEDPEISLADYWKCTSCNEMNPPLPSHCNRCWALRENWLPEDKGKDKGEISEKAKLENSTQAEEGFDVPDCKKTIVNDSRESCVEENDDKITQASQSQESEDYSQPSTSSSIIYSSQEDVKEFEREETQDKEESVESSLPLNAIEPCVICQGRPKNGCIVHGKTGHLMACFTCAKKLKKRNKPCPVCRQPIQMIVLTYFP
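Assay system: mammalian cells stably expressing self-ubiquitinating, self-degrading MDM2 E3–luciferase fusion. Quantity: 2000 cells in each well. Medium: DMEM culture medium. Compound dosing: single-point 5 µM. Timing: cell settling 4 h, compound treatment 2 h, both 37 °C. Technique: luciferase luminescence. Read-out basis: percent signal gain over controls, blank-subtracted. Benchmarks: plate controls and plate blanks.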
Dynein transport: dynein cargo transport inhibition | 3617.4 mouse cells, GR-EGFP nuclear translocation imaging; test concentration mostly 20 µM; stimulated with dexamethasone, 1 µM; stronger effect = lower value | z-score, hits read low | 220,000 tested, 0.47% active;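 active = plate z-score of nuclear minus cytoplasmic receptor signal below a set negative limit, without overly bright fluorescence or cell loss, cut at about -3.5 in these data, passing the limit was not always enough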;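 also: z-score of nuclear minus cytoplasmic ring GR-EGFP intensity difference per well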
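Medium: Induction medium lacking tetracycline, stripped serum | Probe or stimulus: 1.0 µM final dexamethasone stimulus | Schedule: 48 h induction, then 1 h compound, then 30 min agonist, 37 °C | Signal: Automated 10x imaging of fixed Hoechst-stained cells | Evaluation: Per-cell GR-EGFP intensity, nucleus versus surrounding cytoplasmic ring, well-averaged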
Dynein confirm: dynein cargo transport inhibition, confirmation. calls only at 20 µM. 1,000 tested, 69% active. shares compounds with Dynein transport. 3617.4 GR-EGFP nuclear translocation imaging, dexamethasone-induced;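 active = inhibition of receptor movement into the nucleus at or above a set limit in both runs, with normal cell brightness and cell count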;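 also: dexamethasone at 1 µM final in well for 30 min; nuclear minus cytoplasmic GR-EGFP mean intensity difference in channel 2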
Of the large screens only hits and unclear results are named; the others gave an inactive call (follow-up assays come after a bar, where shown).

COc1ccccc1N1C(=O)CC(Sc2nccc(C)n2)C1=O (stereo unspecified)	none
O=S(=O)(Oc1ccc(Cl)cc1)c1cccc2cccnc12	none (no result: Autophagy mod)
O=c1c(Cl)c(Cl)cnn1-c1ccccc1	Dynein transport -4.6 | Dynein confirm active
C=C(CC)C(=O)c1ccc(OCC(=O)O)c(Cl)c1Cl	Dynein transport -3.7 (no result: Mdm2 ligase inh) | Dynein confirm active
COc1cccc(C(=O)Nc2cc(C(=O)NCCc3ccccc3)ccc2Cl)c1	none
CCCCCC(=O)NC(=S)Nc1ccc2oc(=O)ccc2c1	none
COc1ccc(CC(=O)N/N=C(\C)CC(=O)NCc2ccco2)cc1OC	none (no result: Autophagy mod)
Cc1nc(SC2CC(=O)N(c3ccccc3)C2=O)n[nH]1 (stereo unspecified)	Autophagy mod active, Dynein transport -3.7 | Dynein confirm inactive
COc1cc(OC)c2c(O)c3c(c(-c4c5c(c(O)c6c(OC)cc(OC)cc46)CO[C@@H](C)[C@H]5O)c2c1)[C@H](O)[C@H](C)OC3	Dynein transport -4.5 | Dynein confirm active
O=C(COC(=O)CNS(=O)(=O)c1cccc(Br)c1)Nc1ccccc1Sc1ccccc1	none
COc1ccccc1N1C(=O)CC(Sc2n[nH]c(-c3cccc(C)c3)n2)C1=O (stereo unspecified)	Dynein transport -3.6 | Dynein confirm active
CS(=O)(=O)c1ccc(S(=O)CC(=O)Oc2ccc(Cl)cc2)c([N+](=O)[O-])c1 (stereo unspecified)	Dynein transport -6.5 | Dynein confirm active
CCOCCCNC1=C(Cl)C(=O)c2ccccc2C1=O	Dynein transport -5.3 (no result: Autophagy mod) | Dynein confirm active
CCCCNc1ccc2c3c(cccc13)C(=O)N(CCCC)C2=O	Dynein transport -6.07 (no result: Autophagy mod) | Dynein confirm active
CCOc1cc(/C=C\[N+](=O)[O-])ccc1OCC(=O)Nc1ccccc1C	Dynein transport -3.55 | Dynein confirm active
Cc1ccc(C2C3CSCC=C3C(C#N)=C(N)C2(C#N)C#N)cc1 (stereo unspecified)	Dynein transport -4.1 | Dynein confirm inactive
Nc1nccc(-c2ccc(-n3cnc4ccccc43)cc2)n1	none
COc1ccc(NC(=O)Cc2ccc(-c3ccccc3)cc2)cn1	none
COc1cc(CO)ccc1OCc1nnnn1-c1ccc(C)cc1	none
O=c1oc(-c2ccco2)nc2c1cnn2-c1ccccc1	none
COc1ccccc1C(C[N+](=O)[O-])c1c(N)n(C)c(=O)n(C)c1=O (stereo unspecified)	Dynein transport -3.54 (no result: Autophagy mod) | Dynein confirm inconclusive
CCCCCCN(C(=O)CCCCCN1C(=O)NC(c2ccc(-c3ccccc3)cc2)C(C(=O)OCc2ccccc2)=C1C)C(C(=O)NCCCC)c1ccccc1 (stereo unspecified)	none (no result: Autophagy mod)
CN(c1cnn(-c2ccccc2)c(=O)c1Cl)n1cccc1	none (no result: Autophagy mod)
Cn1c(=O)cc(Nc2ccccc2)c2c(=O)n(-c3ccccc3)c(=O)n(-c3ccccc3)c21	none (no result: Autophagy mod)
O=C(CCCn1cc([N+](=O)[O-])cn1)Nc1cccnc1	none (no result: Autophagy mod, Mdm2 ligase inh)
CCOc1cc(/C=C2/COc3ccccc3C2=O)ccc1OCC(=O)N(C)C	Dynein transport -3.56 | Dynein confirm active
Nc1ccnc(Oc2ccc(F)cc2)c1	none
O=S(=O)(c1ccccc1)c1ncc(C(F)(F)F)cc1Cl	Dynein transport -6.39 | Dynein confirm active
COc1ccc(C(=O)Oc2ccc3c(c2)OCO3)cc1OC	none
Cc1nc(N2CCOCC2)nc2c1CCC2	none
O=C(CCN1CCN(c2ccccc2F)CC1)c1ccc(Br)cc1	Dynein transport -4.27 | Dynein confirm inactive
OC(COC(c1ccc(Cl)cc1)c1ccc(Cl)cc1)CN1CCc2ccccc2C1 (stereo unspecified)	none
C=CCSc1nnc(C)c(/C=C/Nc2ccc(Cl)cc2)n1	Autophagy mod active | Dynein confirm active
CC(=O)Nc1nnc(Cc2c[nH]c3ccccc23)s1	none
Cc1ccc2nc(/C(C#N)=C\c3ccc(Oc4ccc([N+](=O)[O-])cn4)cc3)[nH]c2c1	none
O=C(O)c1cc(-c2ccc(/C=N/N3C(=O)C4C5C=CC(CC5)C4C3=O)o2)ccc1Cl (stereo unspecified)	none
COC(=O)c1cc(=O)n(Cc2ccc(F)cc2)c(=Nc2ccccc2)s1	Dynein transport -4.64 (no result: Autophagy mod, Mdm2 ligase inh) | Dynein confirm active
CSc1ccc(Cl)c(C(=O)OCC(=O)N(C)CCC#N)c1	none
COc1ccc(S(=O)(=O)N2CCC(C(=O)NCc3ccccc3)CC2)cc1OC	none
C/C(CCc1ccccc1)=N/NC(=O)C(=O)NC(C)c1ccccc1 (stereo unspecified)	none
Cn1c(C2=C(O)CN(c3ccccc3)C2=N)nc2ccccc21	none
CN(c1ccccc1)c1ccc(/C=N/N2CCOCC2)cc1	none
O=C(N/N=C/C=C/c1ccccc1)c1n[nH]c2c1CCC2	none
CCOc1cc(/C=C(\C#N)C(=O)Nc2ccccc2[N+](=O)[O-])ccc1OCc1cccc2ccccc12	none
O=S(=O)(c1cnc(Cl)c(Br)c1)N1CCc2ccccc21	Dynein transport -4.7 (no result: Autophagy mod) | Dynein confirm active
NCCCCC(NC(=O)C1CCCN1C(=O)C1CSSCC(N)C(=O)NC(Cc2ccc(O)cc2)C(=O)NC(Cc2ccccc2)C(=O)NC(CCC(N)=O)C(=O)NC(CC(N)=O)C(=O)N1)C(=O)NCC(N)=O (stereo unspecified)	none
Cc1ccc(NC(=O)c2ccccc2Cl)cc1-n1cnnn1	none
Cc1ccc2cc(CN(CC3CCCO3)C(=S)NCc3ccco3)c(=O)[nH]c2c1 (stereo unspecified)	Dynein transport -3.6 | Dynein confirm inactive
CCN(C(=O)c1coc(=O)c(Br)c1)c1ccc2c(c1)OCO2	Dynein transport -4.8 | Dynein confirm active
COc1ccccc1NS(=O)(=O)c1cc([N+](=O)[O-])ccc1N/N=C/c1c[nH]c2ccccc12	Autophagy mod active | Dynein confirm inactive
Cc1ccc(NN2C(=O)C=C(c3ccccc3)C2=O)cc1	Dynein transport -4.5 | Dynein confirm active
CCOC(=O)N1CCN(CC(=O)Nc2ccc(F)c(F)c2)CC1	none
COc1ccc(NC(=O)/C(Cl)=C(/Cl)S(=O)(=O)Cc2ccccc2)cn1	Autophagy mod active, Dynein transport -5.56 | Dynein confirm active
CCOC(=S)SCC(=O)Nc1ncc(C)s1	Dynein transport -4.1 (no result: Autophagy mod) | Dynein confirm inactive
COc1ccc([N+](=O)[O-])cc1NC(=O)c1cn(-c2ccc(Cl)cc2)c(=O)c2ccccc12	none
O=C(NC1CCCCC1)C(c1cccnc1)N(C(=O)CCl)c1cccc(Cl)c1 (stereo unspecified)	Dynein transport -4.25 (no result: L929 necroptosis) | Dynein confirm active
O=S1(=O)CC=C(CSC(=S)NC2CCS(=O)(=O)C2)C1 (stereo unspecified)	Dynein transport -4.8 (no result: Mdm2 ligase inh) | Dynein confirm active
